Laboratory results taken from ChEMBL document CHEMBL1132528, “A novel molecular design of thrombin receptor antagonist” (Bioorg Med Chem Lett, 1999).
Active and inactive are the calls of the source. The rule behind the calls is not given here. Peptide text beside a SMILES is read from it.

Columns and labels:
[1] = organism: Homo sapiens; experiment: Platelet aggregation activity of the compound; IA means inactive; format: functional, organism-based
How it was run: (§1)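 Human platelet-rich plasma from healthy donors who had taken no medication for the previous two weeks. Synthetic peptides were added directly and scored for their ability to induce platelet aggregation.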

[2] = target: T1, Proteinase-activated receptor 1 (Homo sapiens) (UniProt P25116); experiment: Thrombin receptor antagonistic activity was evaluated by the inhibition of platelet aggregation induced by the agonist SFLLRNP; IA means inactive; format: functional
T1 sequence (whole entry): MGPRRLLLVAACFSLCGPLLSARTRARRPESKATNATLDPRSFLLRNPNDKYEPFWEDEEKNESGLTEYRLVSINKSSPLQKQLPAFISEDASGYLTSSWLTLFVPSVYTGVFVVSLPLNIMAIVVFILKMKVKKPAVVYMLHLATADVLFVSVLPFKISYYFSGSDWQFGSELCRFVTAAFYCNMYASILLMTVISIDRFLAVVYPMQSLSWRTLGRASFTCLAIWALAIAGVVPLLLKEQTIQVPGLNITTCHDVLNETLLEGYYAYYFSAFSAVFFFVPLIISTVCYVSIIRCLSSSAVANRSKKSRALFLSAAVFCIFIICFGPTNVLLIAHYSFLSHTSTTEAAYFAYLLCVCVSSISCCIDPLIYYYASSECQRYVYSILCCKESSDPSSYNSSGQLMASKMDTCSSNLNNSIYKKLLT
How it was run: (§2)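 Human platelet-rich plasma from drug-free healthy donors. Test peptide (e.g. 100 μM) was incubated in the plasma for 3 min, then SFLLRNP agonist was added to induce aggregation. Inhibition of aggregation was measured; IC50 came from dose-dependent inhibition.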

[3] = target: T1, Proteinase-activated receptor 1 (Homo sapiens); experiment: Thrombin receptor antagonistic activity was evaluated by the inhibition of platelet aggregation induced by the agonist SFLLRNP; format: functional; set-up: scale not given: the % may be the effect or the level left; how it was run: as §2
[4] = organism: Homo sapiens; experiment: Platelet aggregation activity of the compound; format: functional, organism-based; how it was run: as §1

SMILES	EC50 [1]	Activity [2]	Activity [3]	EC50 [4]
CC(C)C[C@H](NC(=O)[C@H](CC(C)C)NC(=O)[C@H](Cc1ccccc1)NC(=O)[C@@H](N)CO)C(=O)N[C@@H](CC(=O)O)C(=O)N[C@@H](CC(N)=O)C(=O)N1CCC[C@H]1C(=O)O (H-SFLLDNP-OH)	Not Active	inactive		
CC(C)C[C@H](NC(=O)[C@H](CC(C)C)NC(=O)[C@H](Cc1ccccc1)NC(=O)[C@@H](N)CO)C(=O)N[C@@H](CCCN=C(N)N)C(=O)N[C@@H](CC(N)=O)C(=O)N[C@@H](CC(=O)O)C(=O)O (H-SFLLRND-OH)		inactive		4.27 µM
CC(C)C[C@H](NC(=O)[C@H](CC(C)C)NC(=O)[C@H](CC(=O)O)NC(=O)[C@@H](N)CO)C(=O)N[C@@H](CCCN=C(N)N)C(=O)N[C@@H](CC(N)=O)C(=O)N1CCC[C@H]1C(=O)O (H-SDLLRNP-OH)	Not Active	inactive		
CC(C)C[C@H](NC(=O)[C@H](CC(C)C)NC(=O)[C@H](Cc1ccccc1)NC(=O)[C@@H](N)CO)C(=O)N[C@@H](CCCN=C(N)N)C(=O)N[C@@H](CC(N)=O)C(=O)N1CCC[C@H]1C(=O)O (H-SFLLRNP-OH)		inactive		4.27 µM

Second part, the compound after the results:

EC50 [1]	Activity [2]	Activity [3]	EC50 [4]	SMILES
Not Active	inactive			CC(C)C[C@H](NC(=O)[C@H](CC(C)C)NC(=O)[C@H](Cc1ccccc1)NC(=O)[C@@H](N)CC(=O)O)C(=O)N[C@@H](CCCN=C(N)N)C(=O)N[C@@H](CC(N)=O)C(=O)N1CCC[C@H]1C(=O)O (H-DFLLRNP-OH)
Not Active		19%		CC(C)C[C@H](NC(=O)[C@H](CC(=O)O)NC(=O)[C@H](Cc1ccccc1)NC(=O)[C@@H](N)CO)C(=O)N[C@@H](CCCN=C(N)N)C(=O)N[C@@H](CC(N)=O)C(=O)N1CCC[C@H]1C(=O)O (H-SFDLRNP-OH)
Not Active	inactive			CC(C)C[C@H](NC(=O)[C@H](Cc1ccccc1)NC(=O)[C@@H](N)CO)C(=O)N[C@@H](CC(=O)O)C(=O)N[C@@H](CCCN=C(N)N)C(=O)N[C@@H](CC(N)=O)C(=O)N1CCC[C@H]1C(=O)O (H-SFLDRNP-OH)
	inactive		4.36 µM	CC(C)C[C@H](NC(=O)[C@H](CC(C)C)NC(=O)[C@H](Cc1ccccc1)NC(=O)[C@@H](N)CO)C(=O)N[C@@H](CCCN=C(N)N)C(=O)N[C@@H](CC(=O)O)C(=O)N1CCC[C@H]1C(=O)O (H-SFLLRDP-OH)
